This is a sample that favours compounds with a hit; in the whole collection about 12% have one here.
WT yeast gro inh: growth inhibition of WT yeast, mitochondrial fusion screen | mitochondrial fusion phenotypic screen, WT strain | AID 1362 | 2.1% of 190,000 active | inhibition, % at 10 µM; in the data active = inhibition above about 58%; tested in S. cerevisiae
ABCB1 inh: inhibitors of human ABCB1 transporter, ABCG2 counter-screen; P08183; CCRF-Adr cells, JC-1 efflux, flow cytometry; inhibition, % at 6.6 µM; 0.067% of 190,000 active; AID 1326; in the data active = inhibition above about 40%;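 also: 0% = vehicle and 100% = reference inhibitor; higher value means more JC-1 retained so stronger ABCB1 efflux block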
RAM network inh: blocks the yeast RAM network; S. cerevisiae dse1pr::URA3 reporter, 5-FOA growth OD615, 2 d; analog-sensitive cbk1-as2 kinase mutant strain; inhibition, % at 50 µM; 1.8% of 190,000 active; AID 868;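 active = inhibition above a set limit, 3 SD over mean compound inhibition, cut at about 8.4% in these data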;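 also: 0% = DMSO-only wells with no growth and 100% = 10 µM 1-NA-PP1 full growth; inhibition rescues growth on 5-FOA so higher OD means more RAM inhibition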
ABCG2 block: human ABCG2 inhibition, ABCB1 as counter-screen | Q9UNQ0 | IgMXP3 cells, JC-1 efflux, flow cytometry | 0.1% of 190,000 active | inhibition, % at 6.6 µM | AID 1325;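 active = inhibition above 80%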;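 also: 0% = DMSO and 100% = nicardipine control wells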
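Test system: ABCG2 IgMXP3 and barcoded ABCB1 CCRF-Adr cell mix; Schedule: cells with compound and JC-1, 10 min at 25 °C, rotating, no wash; Technique: flow cytometry of retained JC-1 fluorescence; Measure: % inhibition of efflux relative to nicardipine and DMSO; Controls: nicardipine high and DMSO low controls.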
L major viab: Leishmania major promastigote growth inhibition; Leishmania major promastigotes, resazurin fluorescence viability; 9% of 200,000 active; inhibition, % at 10 µM; in the data active = inhibition above about 50%;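 also: promastigotes grown with compound for 44 hours at 28 °C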
* = called active by the depositor; x = no result given.

SMILES	WT yeast gro inh	ABCB1 inh	RAM network inh	ABCG2 block	L major viab
CCC(=O)N1N=C2C3CCN(CC3)C2C1c1ccc(C)cc1 (centres undefined)	11	1	1	3	-2
COc1ccc(OCC(=O)N2CCN(Cc3c[nH]c4ccccc34)CC2)cc1	-3	0	1	21	-1
Clc1ccc2c(c1)C(c1ccccc1Cl)=NCc1nnc(N3CCN(CCSc4ccccc4)CC3)n1-2	76*	0	1	0	-8
Cc1cc(NC(=O)COC(=O)c2c(C)nn(Cc3ccccc3Cl)c2C)no1	9	1	5	44	6
CCCCC(=O)N/N=C/c1c(O)n(C2CC2)c(=S)[nH]c1=O	6	0	3	2	98*
COc1ccc(CCNCc2ccncc2)cc1OC	19	0	2	2	51*
COc1ccc(C(=O)C2CCCN(Cc3ccsc3)C2)cc1OC (centres undefined)	4	1	0	4	96*
Nc1c2c(nc3sc4c(c13)CCCCC4)CCCC2	78	0	1	-1	93*
CN1C2CCC1/C(=C/c1ccccn1)C(=O)/C2=C\c1ccccn1	81*	1	2	2	100*
COc1cc(C(=O)Nc2ccc(Br)cc2C(=O)c2ccccc2)cc(OC)c1OC	5	3	0	17	-5
CC(C)Oc1cc(-n2c(=S)[nH]c3ccccc3c2=O)c(Cl)cc1Cl	60*	-1	3	-2	5
CCOC(=O)c1c(N)n(CCN2CCCCC2)c2nc3ccccc3nc12	9	1	0	17	55*
CCOc1ccc(Br)c(C2(O)CC(C)N(C)CC2C)c1 (centres undefined)	-7	0	0	1	83*
Nc1c(C(=O)OCc2ccccc2)c2nc3ccccc3nc2n1Cc1cccs1	10	0	3	2	69*
Oc1ccc(Cl)cc1CN1CCN(Cc2ccccc2)CC1	-32	1	1	0	63*
CCCCCSc1cc(O)c(C(CNC)C(C)C)cc1OC (centres undefined)	8	3	2	2	100*
Cc1cc(C)cc(N2C(=O)NC(=O)/C(=C\c3cc(C)n(C)c3C)C2=O)c1	-3	0	6	-2	1
CSc1ncc(CN2CCCC(C(=O)c3cccc(Cl)c3)C2)cn1 (centres undefined)	34	1	-1	2	82*
CCOC(=O)C1CCN(/C=C2/C(=O)NC(=O)N(c3cccc(C)c3C)C2=O)CC1	-16	0	0	0	54*
O=C(NCCN1CCCCC1)c1ccc(Cl)nc1Cl	-11	1	1	8	-4
Cc1nn(Cc2ccccc2Cl)c(Cl)c1C(=O)OCC(=O)NC(=O)NC1CCCCC1	23	0	4	1	52*
O=C(COc1ccc(Cl)cc1)N1CCN(C/C=C/c2ccccc2)CC1	44	1	2	18	89*
CN1CCC(N(C)c2nc(-c3ccc([N+](=O)[O-])cc3)nc3ccccc23)CC1	35	0	2	2	100*
COP(=O)(OC)C(NS(=O)(=O)c1ccccc1)C(Cl)(Cl)Cl (centres undefined)	-2	0	-2	0	-8
Cc1cccc(NP(=O)(Oc2ccccc2F)Oc2ccccc2F)c1C	35	1	8.7*	15	80*
SMILES	WT yeast gro inh	ABCB1 inh	RAM network inh	ABCG2 block	L major viab
O=C(NCC(c1cccnc1)N1CCN(c2ccccc2F)CC1)Oc1ccccc1 (centres undefined)	-13	2	0	2	97*
O=C(C(=O)N1CCOCC1)c1cn(Cc2ccccc2)c2ccccc12	-15	0	1	0	2
c1ccc2c(CN3CCCCCC3)c[nH]c2c1	-17	0	0	0	57*
O=c1c2ccccc2nc(CSc2ncnc3nc[nH]c23)n1-c1ccccc1Cl	-3	0	10*	2	19
CC(C)N1C(=O)NC(=O)C2(Cc3cc([N+](=O)[O-])ccc3N(C)C2c2ccccc2)C1=O (centres undefined)	25	0	-1	-1	20
Cc1ccnc(-n2c(C)nc3ccccc3c2=O)c1	3	0	0	5	-5
CSc1ncc(/C=C2/C(=O)NC(=O)N(c3ccc(Cl)cc3)C2=O)cn1	10	-1	-1	-2	-2
Cc1nc2ccccc2c(=O)n1-c1ccc(Cl)cc1[N+](=O)[O-]	1	1	1	5	-2
COc1cc(CC2(CCc3ccncc3)C(=O)NC(=O)NC2=O)cc(OC)c1OC	-4	0	0	8	-2
CCCC(C)C1(CC)C(=O)NC(=Nc2ccc(OC)cc2)NC1=O (centres undefined)	-4	1	2	4	0
Oc1ccc(/C=N/NP(=S)(c2ccccc2)c2ccccc2)cc1	5	x	2	x	90*
Cc1ccc(C(=O)C2(C)N(O)C(C)C(c3cccs3)=[N+]2[O-])cc1 (centres undefined)	-3	0	1	1	-1
COc1ccc(CN2CCCC(C(=O)c3ccccc3SC)C2)cc1O (centres undefined)	3	1	-1	1	63*
Cc1ccccc1-n1c(-c2ccoc2)nc2ccccc2c1=O	-7	1	0	4	-3
CN(C)P(=O)(CCl)Nc1ccccc1 (centres undefined)	2	0	0	3	-5
O=C1NC(=O)N(Cc2ccco2)C(=O)/C1=C/c1cccn1CCOc1ccccc1Cl	-12	-1	8.7*	-4	11
O=C(c1ccc2c3c(cccc13)CC2)C1CCCN(CC2CC2)C1 (centres undefined)	18	1	1	2	99*
CCOC(=O)C1CCN(/C=C2/C(=O)NC(=S)N(c3cccc(OC)c3)C2=O)CC1	-18	0	-1	0	44
C=CCN1C(=O)NC(=O)C(CCc2ccncc2)(CCc2ccncc2)C1=O	-10	2	0	2	-5
CCC(=O)Nc1cc(C(=O)N2CCC3(CC2)OCCO3)ccc1S(=O)(=O)c1ccc(C)cc1	12	0	1	2	-6
CN1C(=O)C(=Cc2ccc(N3CCCCCC3)o2)C(=O)N(C)C1=S	17	0	8.7*	0	8
Cc1ccc(OP(=O)(NC(C)c2ccccc2)Oc2ccc(C)cc2)cc1 (centres undefined)	0	1	5	3	1
CCOc1ccccc1N=C1SCCCN1C	1	0	0	0	19
CCNc1cc(N2CCNCC2)ccc1[N+](=O)[O-]	8	2	2	13	7
NCCNc1ccc([N+](=O)[O-])c2cccnc12	-1	0	2	1	3
C=CCN1C(=O)/C(=C/c2cc(C)n(-c3ccccn3)c2C)C(=O)NC1=S	-8	-1	2	-5	96*

Source: PubChem (several laboratories)
